Read-outs that look alike come from different tables or passages of the source.
Legend:
[1] = cited from earlier work
[2] = cited from earlier work; remark: listed apart in the source
[3] = in vitro data and data from the ADME study; cited from earlier work
[4] = parenteral formulation, rabbit; cited from earlier work
[5] = Safety and tolerability evaluation in the absolute bioavailability study; format: in vivo, human
How it was run: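 Healthy subjects in a randomized crossover each received a single 100 mg oral tablet and a single 50 mg IV infusion over 1.25 h, fasted. Recorded as AEs: adverse drug reactions, illnesses with onset during study, exacerbation of previous illness, clinically significant physical-examination changes and abnormal objective test findings. Vital signs, ECG and laboratory parameters were monitored.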

[6] = once daily (QD), patients with advanced myeloid malignancies; cited from earlier work
[7] = format: in vivo, human; details: for clearance: CL; for half-life: t½
How it was run: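 Open-label, randomized 2-period, 2-sequence crossover in 12 healthy volunteers, fasted ≥10 h. Single 100 mg oral tablet with water to 240 mL, or 50 mg IV (1 mg/mL over 1.25 h). Plasma sampled 0–96 h and assayed by HPLC-MS/MS (LLOQ 3 ng/mL). Noncompartmental analysis used: CL/F = dose/AUC0‐∞. Log dose-normalized AUCs fitted by linear mixed-effect model; ratios exponentiated with 90% CI.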

[8] = cited from earlier work; remark: listed apart in the source
human blood = details: parenteral formulation, in vitro; cited from earlier work
[9] = Hepatic extraction estimate, well-stirred model; design: species or system human; details: hepatic blood flow of 87 L/h
[10] = weakly basic drug; cited from earlier work
[11] = test system: cytochrome P450 (CYP) 3A4/5; details: preclinical studies; cited from earlier work
Human mass balance = format: in vivo; details: urine, po, 100 mg
[12] = single 100‐mg dose; cited from earlier work
[13] = 100 mg oral tablet, single dose, fasted
[14] = human, plasma, iv, 50 mg, arithmetic mean ± SD, 50 mg IV, single dose, fasted
[15] = human, plasma, iv, 50 mg, geometric mean (geometric CV, %), 50 mg IV, single dose, fasted
[16] = human, plasma, po, 100 mg, arithmetic mean ± SD, 100 mg oral tablet, single dose, fasted

Compound: [^14C]glasdegib
- Mean recovery of radioactivity in urine (as parent and metabolites) ([1]; single oral dose of 100‐mg/100‐µCi, 6 healthy volunteers): 49%

Compound: CN1CC[C@@H](NC(=O)Nc2ccc(C#N)cc2)C[C@@H]1c1nc2ccccc2[nH]1 [Glasdegib]
- Maximum tolerated dose ([2]; QD, patients with advanced solid tumor): 320 mg
- Tolerability ([2]; single dose of 320 mg, patients with advanced tumors): well tolerated
- Plasma to whole blood partitioning [3]: < 1
- Local vascular tissue irritation [4]: did not suggest that glasdegib was the cause of hemolysis in human blood and/or local vascular tissue irritation
- AEs reported ([5]; following 50 mg IV administration): No AEs were reported
- Number of AEs reported ([5]; following 100 mg oral tablet, 1 mild and 1 moderate, in 2 subjects): 2
- Tolerability ([5]; single 100‐mg oral and 50‐mg IV doses, healthy subjects): generally safe and well tolerated
- Peak ALT elevation, subject with moderate AE ([5]; treatment period 1 day 10, after oral 100 mg): 3 × upper limit of normal
- Maximum tolerated dose as a single agent [6]: 400 mg
- AUC0‐last(dn), dose normalized geometric mean from the statistical model ([7]; 50 mg IV): 96.98 ng·h/mL/mg
- AUC0‐∞(dn), dose normalized geometric mean from the statistical model ([7]; 50 mg IV): 98.90 ng·h/mL/mg
- Intersubject variability in CL, %CV of the geometric mean ([7]; 50 mg IV): 38%
- t½, arithmetic mean ± SD ([7]; 50 mg IV, single dose, fasted): 13.78 ± 2.97 h
- AUC0‐last(dn), dose normalized geometric mean from the statistical model ([7]; 100 mg oral tablet): 74.88 ng·h/mL/mg
- AUC0‐∞(dn), dose normalized geometric mean from the statistical model ([7]; 100 mg oral tablet): 76.28 ng·h/mL/mg
- Intersubject variability in CL/F, %CV of the geometric mean ([7]; 100 mg oral tablet): 38%
- CL/F, arithmetic mean ± SD [7, 13]: 13.87 ± 4.51 L/h
- CL/F, geometric mean (geometric CV, %) [7, 13]: 13.10 (38) L/h
- t½, arithmetic mean ± SD [7, 13]: 14.26 ± 2.45 h
- CL/F, arithmetic mean ± SD ([7]; 100 mg oral tablet, single dose, fasted, listed as glasdegib): 13.87 L/h
- Tmax ([7]; human, plasma, iv, 50 mg): 1.27 h
- AUC ([7]; human, plasma, iv, 50 mg, AUC0‐last, arithmetic mean ± SD, 50 mg IV, single dose, fasted): 5120 ± 2160 ng·h/mL
- AUC ([7]; human, plasma, iv, 50 mg, AUC0‐last, geometric mean (geometric CV, %), 50 mg IV, single dose, fasted): 4780 ng·h/mL
- AUC ([7]; human, plasma, iv, 50 mg, AUC0‐∞, arithmetic mean ± SD, 50 mg IV, single dose, fasted): 5220 ± 2210 ng·h/mL
- AUC ([7]; human, plasma, iv, 50 mg, AUC0‐∞, geometric mean (geometric CV, %), 50 mg IV, single dose, fasted): 4880 ng·h/mL
- clearance [7, 14]: 181 mL/min
- clearance [7, 15]: 171 mL/min
- Cmax [7, 14]: 687 ± 197 ng/mL
- Cmax [7, 15]: 665 ng/mL
- half-life [7, 14]: 828 min
- bioavailability ([7]; human, plasma, oral, Absolute oral bioavailability, arithmetic mean ± SD, arithmetic mean ratios, without logarithmic transformation, of AUC0‐∞(dn) oral to IV): 78.5 ± 12.8%
- Tmax ([7]; human, plasma, po, 100 mg): 1.52 h
- AUC ([7]; human, plasma, po, 100 mg, AUC0‐last, arithmetic mean ± SD, 100 mg oral tablet, single dose, fasted): 7990 ± 3310 ng·h/mL
- AUC ([7]; human, plasma, po, 100 mg, AUC0‐last, geometric mean (geometric CV, %), 100 mg oral tablet, single dose, fasted): 7490 ng·h/mL
- AUC ([7]; human, plasma, po, 100 mg, AUC0‐∞, arithmetic mean ± SD, 100 mg oral tablet, single dose, fasted): 8160 ± 3440 ng·h/mL
- AUC ([7]; human, plasma, po, 100 mg, AUC0‐∞, geometric mean (geometric CV, %), 100 mg oral tablet, single dose, fasted): 7630 ng·h/mL
- Cmax [7, 16]: 684 ± 155 ng/mL
- Cmax ([7]; human, plasma, po, 100 mg, geometric mean (geometric CV, %), 100 mg oral tablet, single dose, fasted): 668 ng/mL
- half-life [7, 16]: 858 min
- Impact of disintegration and dissolution on absorption kinetics ([8]; oral solution compared to instant‐release tablet): do not appear to impact the absorption kinetics
- Geometric mean Cmax ([8]; single 100‐mg oral dose, 100‐mg maleate immediate release tablet, healthy subjects): 775.3 ng/mL
- Hemolysis in human blood (human blood): did not suggest that glasdegib was the cause of hemolysis in human blood
- Hepatic extraction [9]: < 0.3
- Solubility, pH dependence [10]: decreasing solubility as pH increases
- Metabolizing enzyme [11]: primarily metabolized by cytochrome P450 (CYP) 3A4/5
- Administered parent dose recovered in the feces [1]: 19.5%
- Contribution of the glucuronidation pathway via UGT1A9 to elimination [1]: only minor
- Major route of elimination [1]: primarily through CYP3A4 oxidation
- Mean plasma renal clearance [1]: 1.97 L/h
- dose excreted (Human mass balance): ≥ 49%
- Effect of proton‐pump inhibitors on glasdegib PK [12]: do not have a clinically relevant effect

From PMC6850403 (Clinical Pharmacology in Drug Development, 2019)
